# Laboratory results: ChEMBL document CHEMBL1129463, “Discovery of 1,5-benzodiazepines with peripheral cholecystokinin (CCK-A) receptor agonist activity (II): Optimization of the C3 amino substituent” (J Med Chem, 1996)
# Active and inactive are the calls of the source. The rule behind the calls is not given here.
# How the values were obtained:
# Cavia porcellus [1] = species: Cavia porcellus; experiment: In vitro Functional activity on the isolated guinea pig gallbladder following incubation at 1 micro M percent contraction normalized to that for CCK-8
# Outline: (§1)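 Contraction is expressed as percent of the CCK-8 (1 μM) response. Non-contracting compounds were tested for antagonism against a CCK-8 curve (10⁻¹¹ to 10⁻⁶ M).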
# Cavia porcellus [2] = species: Cavia porcellus; experiment: In vitro functional activity on the isolated guinea pig gallbladder; design: concentration or dose not given beside the values
# Cavia porcellus [3] = species: Cavia porcellus; experiment: In vitro Functional activity on the isolated guinea pig gallbladder following incubation at 30 uM percent contraction normalized to that for CCK-8; inactive; outline: as §1
# Cavia porcellus [4] = species: Cavia porcellus; experiment: Maximum contractile response at 30 uM, normalized to CCK-8 (1 uM); type: functional
# Cavia porcellus [5] = species: Cavia porcellus; experiment: In vitro potency on the isolated guinea pig gallbladder; type: functional
# Mus musculus [6] = experiment: Compound was tested in vivo for its activity in mouse gallbladder emptying assay at dose of 1 umol/kg po; ia = Inactive; type: functional, organism-based
# Mus musculus [7] = experiment: Compound was tested in vivo for Percent Maximal response in mouse gallbladder emptying assay at dose of 1 umol/kg po; ia = Inactive; type: functional, organism-based
# Rattus norvegicus [8] = experiment: Compound was tested in vivo for its Percent Maximal anorectic potency in rats at dose of 0.1 umol/kg ip; type: functional
# Rattus norvegicus [9] = experiment: Compound was tested in vivo for its anorectic potency in rats at dose of 0.5 umol/kg ip
# Rattus norvegicus [10] = experiment: Compound was tested in vivo for its Percent Maximal anorectic potency in rats at dose of 10 umol/kg po; ia = Inactive
# Mus musculus [11] = experiment: Compound was tested in vivo Percent Maximal response activity in mouse gallbladder emptying assay at dose of 1 nmol/kg ip
# Cavia porcellus [12] = species: Cavia porcellus; experiment: In-vitro potency on the isolated guinea pig gallbladder; type: functional
# Mus musculus [13] = experiment: Compound was tested in vivo for its activity in mouse gallbladder emptying assay at dose of 0.1 umol/kg ip; type: functional
# Rattus norvegicus [14] = experiment: Compound was tested in vivo for its Percent Maximal anorectic potency in rats at dose of 0.5 umol/kg ip
Structure (SMILES),Activity (Cavia porcellus [2]) [%],further results
CC(C)N(C(=O)CN1C(=O)C(NC(=O)Nc2cccc(-c3nn[nH]n3)c2)C(=O)N(c2ccccc2)c2ccccc21)c1ccccc1 (stereo not drawn),79,Activity (Cavia porcellus [1]): 64%
COc1ccc(NC(=O)NC2C(=O)N(CC(=O)N(c3ccccc3)C(C)C)c3ccccc3N(c3ccccc3)C2=O)cc1 (stereo not drawn),38,–
CSc1cccc(NC(=O)NC2C(=O)N(CC(=O)N(c3ccccc3)C(C)C)c3ccccc3N(c3ccccc3)C2=O)c1 (stereo not drawn),58,–
CC(C)N(C(=O)CN1C(=O)C(NC(N)=O)C(=O)N(c2ccccc2)c2ccccc21)c1ccccc1 (stereo not drawn),–,Activity (Cavia porcellus [3]): inactive
CC(C)N(C(=O)CN1C(=O)C(NC(=O)Nc2ccccc2)C(=O)N(c2ccccc2)c2ccccc21)c1ccccc1 (stereo not drawn),86,Max (Cavia porcellus [4]): 86%; EC50 (Cavia porcellus [5]): 1.26 µM; ED50 (Mus musculus [6]): inactive; Max (Mus musculus [7]): inactive; Max (Rattus norvegicus [8]): 96%; ED50 (Rattus norvegicus [9]): 0.95 µmol/kg; Max (Rattus norvegicus [10]): inactive; Max (Mus musculus [11]): 78%
CC(C)N(C(=O)CN1C(=O)C(NC(=O)c2ccccc2)C(=O)N(c2ccccc2)c2ccccc21)c1ccccc1 (stereo not drawn),57,–
CC(C)N(C(=O)CN1C(=O)C(NC(=O)c2cccnc2)C(=O)N(c2ccccc2)c2ccccc21)c1ccccc1 (stereo not drawn),43,–
CC(C)N(C(=O)CN1C(=O)C(NC(=O)Nc2cccc(CC(=O)O)c2)C(=O)N(c2ccccc2)c2ccccc21)c1ccccc1 (stereo not drawn),89,–
CC(C)N(C(=O)CN1C(=O)C(NC(=O)Cc2ccccc2)C(=O)N(c2ccccc2)c2ccccc21)c1ccccc1 (stereo not drawn),28,–
CC(C)N(C(=O)CN1C(=O)C(NC(=O)Nc2ccccc2O)C(=O)N(c2ccccc2)c2ccccc21)c1ccccc1 (stereo not drawn),16,–
CC(C)N(C(=O)CN1C(=O)C(NC(=O)Nc2cccc(OCC(=O)N(C)C)c2)C(=O)N(c2ccccc2)c2ccccc21)c1ccccc1 (stereo not drawn),77,–
CC(C)N(C(=O)CN1C(=O)C(NC(=O)Nc2cccc(OCC(N)=O)c2)C(=O)N(c2ccccc2)c2ccccc21)c1ccccc1 (stereo not drawn),95,–
CC(C)N(C(=O)CN1C(=O)C(NC(=O)NCc2ccccc2)C(=O)N(c2ccccc2)c2ccccc21)c1ccccc1 (stereo not drawn),1,–
CC(C)N(C(=O)CN1C(=O)C(NC(=O)Nc2cccc(CO)c2)C(=O)N(c2ccccc2)c2ccccc21)c1ccccc1 (stereo not drawn),90,Activity (Cavia porcellus [1]): 85%
Cc1cccc(NC(=O)NC2C(=O)N(CC(=O)N(c3ccccc3)C(C)C)c3ccccc3N(c3ccccc3)C2=O)c1 (stereo not drawn),5,–
CC(C)N(C(=O)CN1C(=O)C(NC(=O)N2CCNCC2)C(=O)N(c2ccccc2)c2ccccc21)c1ccccc1 (stereo not drawn),–,Activity (Cavia porcellus [3]): inactive
CSCC[C@H](NC(=O)[C@H](Cc1ccc(OS(=O)(=O)O)cc1)NC(=O)[C@@H](N)CC(=O)O)C(=O)NCC(=O)N[C@@H](Cc1c[nH]c2ccccc12)C(=O)N[C@@H](CCSC)C(=O)N[C@@H](CC(=O)O)C(=O)N[C@@H](Cc1ccccc1)C(N)=O [SINCALIDE],–,Max (Cavia porcellus [4]): 100%; EC50 (Cavia porcellus [12]): 0.000794 µM; ED50 (Mus musculus [13]): 3e-05 µmol/kg; ED50 (Rattus norvegicus [9]): 0.027 µmol/kg; Max (Rattus norvegicus [14]): 95%; Max (Rattus norvegicus [10]): inactive; Max (Mus musculus [11]): 95%
CC(C)N(C(=O)CN1C(=O)C(NC(=O)Nc2cccc(Cl)c2)C(=O)N(c2ccccc2)c2ccccc21)c1ccccc1 (stereo not drawn),7,–
CC(C)N(C(=O)CN1C(=O)C(NC(=O)Nc2cccc(N(C)C)c2)C(=O)N(c2ccccc2)c2ccccc21)c1ccccc1 (stereo not drawn),58,Activity (Cavia porcellus [1]): 29%

Structure (SMILES),Activity (Cavia porcellus [2]) [%],further results
CC(C)N(C(=O)CN1C(=O)C(NC(=O)c2ccccc2C(=O)O)C(=O)N(c2ccccc2)c2ccccc21)c1ccccc1 (stereo not drawn),58,–
CC(C)N(C(=O)CN1C(=O)C(NC(=O)Nc2cccc(O)c2)C(=O)N(c2ccccc2)c2ccccc21)c1ccccc1 (stereo not drawn),89,Activity (Cavia porcellus [1]): 82%
CC(C)N(C(=O)CN1C(=O)C(NC(=O)c2cc3ccccc3o2)C(=O)N(c2ccccc2)c2ccccc21)c1ccccc1 (stereo not drawn),35,–
CC(C)N(C(=O)CN1C(=O)C(NC(=O)c2cccc(C(=O)O)c2)C(=O)N(c2ccccc2)c2ccccc21)c1ccccc1 (stereo not drawn),56,–
COc1cccc(NC(=O)NC2C(=O)N(CC(=O)N(c3ccccc3)C(C)C)c3ccccc3N(c3ccccc3)C2=O)c1 (stereo not drawn),78,–
CC(C)N(C(=O)CN1C(=O)C(NC(=O)c2c[nH]c3ccccc23)C(=O)N(c2ccccc2)c2ccccc21)c1ccccc1 (stereo not drawn),5,–
CC(C)N(C(=O)CN1C(=O)C(NC(=O)c2ccncc2)C(=O)N(c2ccccc2)c2ccccc21)c1ccccc1 (stereo not drawn),43,–
CC(C)N(C(=O)CN1C(=O)C(NC(=O)Nc2cccc(OCCN(C)C)c2)C(=O)N(c2ccccc2)c2ccccc21)c1ccccc1 (stereo not drawn),2,–
CC(C)N(C(=O)CN1C(=O)C(NC(=O)Nc2cccc(OCC(=O)O)c2)C(=O)N(c2ccccc2)c2ccccc21)c1ccccc1 (stereo not drawn),98,Activity (Cavia porcellus [1]): 85%
CC(C)N(C(=O)CN1C(=O)C(NC(=O)Nc2cccc(C(N)=O)c2)C(=O)N(c2ccccc2)c2ccccc21)c1ccccc1 (stereo not drawn),76,–
Cc1ccc(NC(=O)NC2C(=O)N(CC(=O)N(c3ccccc3)C(C)C)c3ccccc3N(c3ccccc3)C2=O)cc1 (stereo not drawn),20,–
CC(C)N(C(=O)CN1C(=O)C(NC(=O)Nc2ccc(C(=O)O)cc2)C(=O)N(c2ccccc2)c2ccccc21)c1ccccc1 (stereo not drawn),14,–
Cc1ccccc1NC(=O)NC1C(=O)N(CC(=O)N(c2ccccc2)C(C)C)c2ccccc2N(c2ccccc2)C1=O (stereo not drawn),34,–
CC(C)N(C(=O)CN1C(=O)C(NC(=O)Nc2cccc(OCC(=O)N3CCOCC3)c2)C(=O)N(c2ccccc2)c2ccccc21)c1ccccc1 (stereo not drawn),78,–
CC(C)N(C(=O)CN1C(=O)C(NC(=O)Nc2cccc(NS(=O)(=O)C(F)(F)F)c2)C(=O)N(c2ccccc2)c2ccccc21)c1ccccc1 (stereo not drawn),89,Activity (Cavia porcellus [1]): 87%
CC(C)NC(=O)NC1C(=O)N(CC(=O)N(c2ccccc2)C(C)C)c2ccccc2N(c2ccccc2)C1=O (stereo not drawn),22,–
CC(C)N(C(=O)CN1C(=O)C(NC(=O)Nc2cccc(N)c2)C(=O)N(c2ccccc2)c2ccccc21)c1ccccc1 (stereo not drawn),76,Activity (Cavia porcellus [1]): 50%
CC(C)N(C(=O)CN1C(=O)C(NC(=O)Nc2cccc(S(C)(=O)=O)c2)C(=O)N(c2ccccc2)c2ccccc21)c1ccccc1 (stereo not drawn),53,–
